Among all 330,000 compounds or so, about 2,400 (0.73%) were called active. The sample as a whole holds a higher share of actives than the screen did. A number with no mark means an inactive call. Rule for the calls: active = inhibition of at least 40% at 20 µM; inactive = the rest.

Sequence of Apoptotic protease-activating factor 1 (Homo sapiens) (O14727 whole entry, looked up): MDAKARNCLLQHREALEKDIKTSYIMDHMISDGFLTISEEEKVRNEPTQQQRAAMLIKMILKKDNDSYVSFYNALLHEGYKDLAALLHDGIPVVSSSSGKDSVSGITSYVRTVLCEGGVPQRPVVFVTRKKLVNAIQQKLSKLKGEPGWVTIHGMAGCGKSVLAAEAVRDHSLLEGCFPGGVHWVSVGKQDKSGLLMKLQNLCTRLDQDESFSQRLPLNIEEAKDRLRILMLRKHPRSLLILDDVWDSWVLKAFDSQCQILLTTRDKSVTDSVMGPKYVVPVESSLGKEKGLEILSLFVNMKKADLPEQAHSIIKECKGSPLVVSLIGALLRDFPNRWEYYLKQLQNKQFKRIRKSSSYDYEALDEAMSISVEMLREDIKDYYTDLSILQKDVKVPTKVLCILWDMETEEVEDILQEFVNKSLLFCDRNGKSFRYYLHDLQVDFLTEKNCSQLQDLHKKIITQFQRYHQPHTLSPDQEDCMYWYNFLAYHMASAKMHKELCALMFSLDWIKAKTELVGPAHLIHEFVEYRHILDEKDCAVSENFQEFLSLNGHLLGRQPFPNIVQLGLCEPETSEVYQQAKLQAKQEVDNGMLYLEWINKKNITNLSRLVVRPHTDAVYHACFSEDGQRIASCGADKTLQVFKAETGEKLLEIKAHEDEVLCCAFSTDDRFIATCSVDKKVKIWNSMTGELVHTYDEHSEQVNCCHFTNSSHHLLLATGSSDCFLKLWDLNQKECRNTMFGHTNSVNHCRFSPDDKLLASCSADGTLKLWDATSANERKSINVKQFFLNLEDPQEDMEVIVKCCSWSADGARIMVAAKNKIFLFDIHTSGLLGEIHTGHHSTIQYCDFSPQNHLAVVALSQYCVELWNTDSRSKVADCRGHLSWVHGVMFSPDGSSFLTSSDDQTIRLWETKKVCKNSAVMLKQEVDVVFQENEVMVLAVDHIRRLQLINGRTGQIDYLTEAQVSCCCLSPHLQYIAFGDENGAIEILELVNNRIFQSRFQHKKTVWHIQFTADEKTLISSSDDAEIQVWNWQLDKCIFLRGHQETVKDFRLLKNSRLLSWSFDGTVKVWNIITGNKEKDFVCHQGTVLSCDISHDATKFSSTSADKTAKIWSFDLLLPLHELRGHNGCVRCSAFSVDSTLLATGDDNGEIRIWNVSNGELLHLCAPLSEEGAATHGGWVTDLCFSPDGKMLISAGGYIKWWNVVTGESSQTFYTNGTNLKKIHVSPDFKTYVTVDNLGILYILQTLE

This experiment has as its target Apoptotic protease-activating factor 1 (Homo sapiens) (UniProt O14727). The experiment is described as follows: inhibitors of human Apaf-1 apoptosome, primary screen, biochemical, DEVD-Rh110 fluorescence, uHTS (AID 489030).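 Note: plate controls were DMSO wells for no effect and DEVD-CHO caspase inhibitor wells for full effect.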 To be noted: reconstituted apoptosome caspase-3 activity, at 20 µM, active compounds read high. In short, it runs like this:
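Material: cell-free apoptosome with Apaf-1, procaspase-3 and caspase-9; Buffer or medium: Hepes pH 7.5 with detergent and BSA; Reagent: cytochrome c trigger plus (Z-DEVD)2-Rh110 caspase-3 substrate; Times: compound with Apaf-1, dATP, procaspase-3 30 min, then 50 min reaction, room temperature; Technique: Rh110 fluorescence intensity.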
In the case of `CC1(C)CC(=O)C2=C(C1)NCN(CCCN1CCOCC1)C2`, the inhibition is 4.48%.

On to `COc1ccc2sc(-c3ccccc3OC)c(-c3ccc(OCCN4CCCC4)cc3)c2c1`, for which the inhibition was 73.4% (active).

As to `Cc1cc(=O)cc(C)[nH]1`, the inhibition was -15%.

Take `Cc1nn(C)c(C)c1CN(C(=O)CCc1nnc(Cc2c[nH]c3ccccc23)o1)C(C)C`: the inhibition is -6.13%.

Take `CCOC(=O)c1ccc(NC(=O)c2c(N)n(C)c(=O)[nH]c2=O)cc1`: the inhibition was -13.8%.

In the case of `Cc1ccc(OCCNC(=O)CCNS(=O)(=O)c2ccc(Br)cc2)cc1`, the inhibition is 11.6%.

Consider `CCOc1[nH]n(-c2ccc(Cl)cc2)c(=O)c1C=Nc1ccc(O)cc1`, for which the inhibition is 66.9% (active).

`Cc1nc2ccccc2nc(C)c1=NOCc1ccc(Cl)cc1Cl`: the inhibition was 8.52%.

As to `CCCCc1nc2cc(C(=O)N3CCCCC3CCO)ccc2o1` (stereo not drawn), the inhibition is 5.2%.

As for `C#CCOCCOCCOCCNc1nc(N2CCN(C(=O)CCCCCCCCCCNC(=O)Cn3cc(CCCCCN)nn3)CC2)nc(N2CCN(C(=O)CCCCCCCCCCNC(=O)[C@H](CO)n3cc(CCCSC)nn3)CC2)n1`, the inhibition was 60.7% (active).

Take `O=C(c1ccc(Br)o1)N1CCN(CCOc2ccccc2)CC1`: the inhibition was 5.93%.

On to `O=c1ccc2cc(S(=O)(=O)NCCCc3ccccc3)ccc2[nH]1`, for which the inhibition was 0.38%.

In the case of `COc1ccc(C2=NOC3(CC(=O)N(c4ccc(Cl)cc4)C3=O)C2)c(OC)c1` (stereo not drawn), the inhibition was 5.23%.

Take `O=C(NC1CCCC1)C(c1c(F)cccc1Cl)N(C(=O)c1csnn1)C1CC1` (stereo not drawn): the inhibition was 6.38%.

`Clc1ccc(CSc2nnc3c(n2)[nH]c2ccccc23)cc1`: the inhibition is 11.3%.

With `COc1ccccc1N=C1SC(C)CN1C(=O)C1CCC1` (stereo not drawn), the inhibition was 3.12%.

`C=C(C)CNc1cc(S(=O)(=O)N2CCOCC2)ccc1Oc1ccccc1`: the inhibition was 24.2%.

Take `Cc1ccc(-c2ccc(/C=N/NC(=O)CN3CCOCC3)o2)cc1[N+](=O)[O-]`: the inhibition was 73.9% (active).

In the case of `CCCOC(=O)c1c(NC(=O)c2cnn3c2NC(c2ccccc2)CC3C(F)(F)F)sc2c1CCCC2` (stereo not drawn), the inhibition is -7.9%.

For `CN(C)/C=C(\C#N)C(=O)c1cccnc1Oc1ccc(F)cc1F`, the inhibition is -17.9%.

For the molecule `Cn1c(=O)c2c(nc(N3CCOCC3)n2CCNC2=NCCC2)n(C)c1=O`, the inhibition was 9.61%.

As to `CCC(CO)Oc1cc(NC(=O)c2cccc3ccccc23)c2ncn(C(C)C)c2c1` (stereo not drawn), the inhibition is 29.6%.

With `CC(C)[C@@H]1COC(c2cccc(C3=N[C@H](C(C)C)CO3)c2)=N1`, the inhibition was 9.42%.

In the case of `CCCCN1C(=S)NC[C@@H]1C(C)CC` (stereo partly drawn), the inhibition is 1.66%.

Take `CCCCn1c(N)c(N(CCOC)C(=O)c2cccc(OCc3ccccc3)c2)c(=O)[nH]c1=O`: the inhibition is 0.864%.

Take `CCCCCCc1cc2cc(-c3nnc(-c4ccccc4)o3)c(=O)oc2cc1O`: the inhibition was 67.8% (active).

On to `CSc1ccc(CCNC(=O)C2CCN(c3nnc(-n4cccc4)s3)CC2)cc1`, for which the inhibition was 0.72%.

Consider `CCN(CC)CCn1c(N)c(S(=O)(=O)c2ccccc2)c2nc3ccccc3nc21`, for which the inhibition is 12%.

For the molecule `CC(=O)OCC(COC(C)=O)OC(C)=O`, the inhibition is 6.7%.

With `CC(=O)c1c(C)[nH]c(C(=O)OCC(=O)NCCC(C)C)c1C`, the inhibition is -7.2%.

With `COCCn1nnnc1C(c1cc2ccc(OC)cc2[nH]c1=O)N1CCc2ccccc2C1` (stereo not drawn), the inhibition was 56.8% (active).

Regarding `COc1cc(/C=N/NC(=O)c2ccoc2C)ccc1OCCN1CCCCC1`, the inhibition was 10.2%.

As for `COc1cccc(-c2sc3ccc(OC)cc3c2-c2ccc(OCCN3CCCCC3)cc2)c1`, the inhibition is 61.8% (active).

Take `Cc1ccc2c(c1)C1CN(C)CCC1N2C(=S)Nc1ccc(OC(F)F)cc1` (stereo not drawn): the inhibition is -7.03%.

With `CCc1nc(C)ccc1OCC(=O)N(CC)CC`, the inhibition was -18.1%.

In the case of `Cc1cnc(NC(=O)c2ccccn2)s1`, the inhibition was -31.2%.

As for `O=C(Nc1cccnc1Cl)c1cc(-c2cccc(Cl)c2)on1`, the inhibition was 3.02%.

As for `COc1ccc(C2C(C#N)=C(N)Oc3cc(N)ccc32)cc1OC` (stereo not drawn), the inhibition is -6.32%.

Turning to `CCCCNC(=O)C(C)N(CCN(C)C)C(=O)CCCN1C(=O)NC(c2ccc(Cl)cc2)C(C(=O)OCc2ccccc2)=C1C` (stereo not drawn), the inhibition was 57.1% (active).

Take `CCc1nc(C)cn1S(=O)(=O)c1cc([N+](=O)[O-])ccc1Cl`: the inhibition was 2.1%.

For `Cc1[nH]n(-c2ccccc2)c(=O)c1/C=N/NC(=O)c1ccoc1C`, the inhibition is 61.5% (active).

For `O=C(N/N=C\c1cccnc1)c1cc(-c2ccccc2)nc2c(Cl)cccc12`, the inhibition was 40.1% (active).

Consider `O=C(NCc1cccs1)c1cc(-c2ccccn2)nc2ccc(Br)cc12`, for which the inhibition was 5.9%.

`O=C(COC(=O)c1ccc(O)cc1O)NNC(=O)c1cccs1`: the inhibition was -6.93%.

`CCOc1ccc(Br)cc1S(=O)(=O)Nc1ccc(S(=O)(=O)Nc2cc(C)on2)cc1`: the inhibition was 9.47%.

On to `COc1ccc(CCNC(=O)CN(c2ccccc2)S(C)(=O)=O)cc1`, for which the inhibition is 4.78%.

With `CC(Oc1ccc(Cl)cc1)c1ccnn1S(C)(=O)=O` (stereo not drawn), the inhibition was 0.147%.

Turning to `COc1ccc(C(CNC(=O)c2cc3c(s2)CCCC3)N2CCOCC2)cc1` (stereo not drawn), the inhibition is 33.5%.

For the origin of these results see PubChem BioAssay AID489030 (Sanford-Burnham Center for Chemical Genomics, 2010).
